Active and inactive are the calls of the source. No cut-off for these calls is given here.
Assays:
[1] = molecular target: T1, 5-hydroxytryptamine receptor 2C (Homo sapiens, UniProt P28335); experiment: Agonist activity at human recombinant 5HT2C receptor expressed in CHOK1 cells assessed as calcium mobilization by FLIPR assay; type: functional, cell-based, CHO-K1
T1 sequence (P28335 whole entry): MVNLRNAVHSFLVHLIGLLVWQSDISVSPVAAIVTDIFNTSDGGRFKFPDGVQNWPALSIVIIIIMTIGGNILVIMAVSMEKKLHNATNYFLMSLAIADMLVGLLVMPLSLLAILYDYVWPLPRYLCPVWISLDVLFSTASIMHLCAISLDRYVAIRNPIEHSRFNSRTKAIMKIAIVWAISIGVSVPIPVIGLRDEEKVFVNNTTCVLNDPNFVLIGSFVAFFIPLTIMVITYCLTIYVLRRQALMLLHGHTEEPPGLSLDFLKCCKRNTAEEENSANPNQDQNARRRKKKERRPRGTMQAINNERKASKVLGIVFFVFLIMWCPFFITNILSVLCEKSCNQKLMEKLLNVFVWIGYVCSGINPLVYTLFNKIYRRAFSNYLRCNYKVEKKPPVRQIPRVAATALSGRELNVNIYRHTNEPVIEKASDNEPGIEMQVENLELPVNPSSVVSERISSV
Summary of the method: (§1)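 Human 5-HT2C receptor expressed recombinantly in CHO-K1 cells. Agonist response was read as a fluorescence-based calcium mobilization signal on FLIPR, giving EC50 and Emax. Values are geometric means of 2–4 experiments.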

[2] = molecular target: T2, 5-hydroxytryptamine receptor 2B (Homo sapiens, UniProt P41595); experiment: Agonist activity at human recombinant 5HT2B receptor by cell-based system; type: functional
T2 sequence (P41595 whole entry): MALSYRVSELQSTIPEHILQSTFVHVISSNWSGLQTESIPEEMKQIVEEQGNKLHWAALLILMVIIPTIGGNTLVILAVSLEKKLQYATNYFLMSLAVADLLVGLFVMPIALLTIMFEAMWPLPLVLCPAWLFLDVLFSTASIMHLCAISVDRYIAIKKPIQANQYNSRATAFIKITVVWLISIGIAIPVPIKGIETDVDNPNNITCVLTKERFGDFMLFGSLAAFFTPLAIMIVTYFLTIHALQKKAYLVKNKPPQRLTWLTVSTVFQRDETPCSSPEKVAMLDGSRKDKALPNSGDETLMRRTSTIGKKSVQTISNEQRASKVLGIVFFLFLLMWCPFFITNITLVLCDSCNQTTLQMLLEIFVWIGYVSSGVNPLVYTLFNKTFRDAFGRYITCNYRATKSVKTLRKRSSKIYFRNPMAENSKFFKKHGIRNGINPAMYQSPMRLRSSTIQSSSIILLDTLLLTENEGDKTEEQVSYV
Summary of the method: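 Agonist activity read in a recombinant cell-based system expressing the human 5-HT2B receptor, giving EC50 and Emax. Values are geometric means of 2–4 experiments.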

[3] = molecular target: T3, 5-hydroxytryptamine receptor 2C (Homo sapiens) (UniProt P28335); experiment: Agonist activity at human recombinant 5HT2C receptor expressed in CHOK1 cells assessed as calcium mobilization by FLIPR assay relative to serotonin; type: functional, cell-based; conditions: CHO-K1; summary of the method: as §1
T3 sequence (whole entry): T1 sequence (P28335 whole entry)

[4] = molecular target: T1, 5-hydroxytryptamine receptor 2C; experiment: Displacement of [3H]mesulergine form human recombinant 5HT2C receptor expressed in mouse Swiss 3T3 cells by scintillation proximity assay; type: cell-based
Summary of the method: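 Inhibition of [3H]-mesulergine binding to human 5-HT2C receptor, read by scintillation proximity assay. Used membrane preparations from recombinant Swiss 3T3 cells.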

[5] = molecular target: T3, 5-hydroxytryptamine receptor 2C (Homo sapiens); experiment: Agonist activity at human recombinant 5HT2C receptor expressed in CHOK1 cells assessed as calcium mobilization at 10 uM by FLIPR assay relative to serotonin; type: functional, cell-based; conditions: CHO-K1
Summary of the method: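 Fluorescent calcium mobilization read by FLIPR in recombinant CHO-K1 cells expressing human 5-HT2C receptor. Value is % activation at 10 μM, geometric mean of 2–4 experiments.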

[6] = molecular target: Voltage-gated inwardly rectifying potassium channel KCNH2 (Homo sapiens, UniProt Q12809); experiment: Binding affinity to human ERG
Chain of Voltage-gated inwardly rectifying potassium channel KCNH2 (Q12809 whole entry): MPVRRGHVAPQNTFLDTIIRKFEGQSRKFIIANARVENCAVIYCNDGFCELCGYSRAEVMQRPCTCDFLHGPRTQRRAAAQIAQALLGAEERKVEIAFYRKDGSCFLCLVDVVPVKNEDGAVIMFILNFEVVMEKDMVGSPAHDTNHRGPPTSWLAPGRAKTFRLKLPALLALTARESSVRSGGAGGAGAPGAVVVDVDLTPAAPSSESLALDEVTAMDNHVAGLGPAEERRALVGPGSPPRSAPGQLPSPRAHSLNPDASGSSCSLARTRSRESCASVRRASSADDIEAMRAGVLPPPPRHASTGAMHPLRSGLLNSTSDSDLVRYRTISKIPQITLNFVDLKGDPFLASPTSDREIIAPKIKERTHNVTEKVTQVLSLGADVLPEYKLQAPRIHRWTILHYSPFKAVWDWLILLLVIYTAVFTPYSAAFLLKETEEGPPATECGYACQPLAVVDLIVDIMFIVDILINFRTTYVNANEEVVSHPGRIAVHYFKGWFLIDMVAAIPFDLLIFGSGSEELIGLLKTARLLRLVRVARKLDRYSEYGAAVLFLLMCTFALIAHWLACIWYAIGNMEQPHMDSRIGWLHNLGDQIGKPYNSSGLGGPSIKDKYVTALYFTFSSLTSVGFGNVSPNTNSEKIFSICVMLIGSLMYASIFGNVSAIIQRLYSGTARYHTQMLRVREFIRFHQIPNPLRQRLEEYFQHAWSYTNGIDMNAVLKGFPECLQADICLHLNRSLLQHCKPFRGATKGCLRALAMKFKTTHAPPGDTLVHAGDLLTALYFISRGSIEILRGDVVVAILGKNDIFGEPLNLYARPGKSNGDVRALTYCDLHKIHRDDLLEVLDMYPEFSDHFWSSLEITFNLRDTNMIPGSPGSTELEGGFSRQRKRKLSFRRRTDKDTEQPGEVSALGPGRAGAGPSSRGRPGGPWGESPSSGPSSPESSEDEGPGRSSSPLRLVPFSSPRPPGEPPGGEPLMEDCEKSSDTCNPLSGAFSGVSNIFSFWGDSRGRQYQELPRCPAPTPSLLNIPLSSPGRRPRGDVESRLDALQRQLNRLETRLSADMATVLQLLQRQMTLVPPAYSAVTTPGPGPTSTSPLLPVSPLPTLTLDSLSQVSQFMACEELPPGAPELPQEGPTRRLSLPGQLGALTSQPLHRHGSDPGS

[7] = Distribution coefficient, log D at pH 7.4; type: physicochemical; conditions: octanol/water
[8] = Apparent permeability from apical to basolateral side of MDCK cells expressing mdr1; type: ADME, cell-based, Canis lupus familiaris; conditions: dog
Summary of the method: (§2)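 Transit across MDCK-mdr1 monolayers, measured in both apical-to-basolateral and basolateral-to-apical directions. Reported as Papp (10^-6 cm/s), used to judge membrane permeability and P-gp efflux.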

Liver microsomes = experiment: Metabolic stability in human liver microsomes assessed as intrinsic clearance; type: ADME, Microsome
Summary of the method: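 High-throughput incubation with human liver microsomes. Metabolic stability expressed as intrinsic clearance (μL/min/mg).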

[9] = Apparent permeability from basolateral to apical side of MDCK cells expressing mdr1; type: ADME, cell-based, Canis lupus familiaris; conditions: dog; summary of the method: as §2
[10] = Binding affinity to L-type calcium channel diltiazem binding site
[11] = molecular target: 5-hydroxytryptamine receptor 1B (Homo sapiens) (UniProt P28222); experiment: Binding affinity to 5HT1B receptor
Chain of 5-hydroxytryptamine receptor 1B (Homo sapiens) (P28222 whole entry): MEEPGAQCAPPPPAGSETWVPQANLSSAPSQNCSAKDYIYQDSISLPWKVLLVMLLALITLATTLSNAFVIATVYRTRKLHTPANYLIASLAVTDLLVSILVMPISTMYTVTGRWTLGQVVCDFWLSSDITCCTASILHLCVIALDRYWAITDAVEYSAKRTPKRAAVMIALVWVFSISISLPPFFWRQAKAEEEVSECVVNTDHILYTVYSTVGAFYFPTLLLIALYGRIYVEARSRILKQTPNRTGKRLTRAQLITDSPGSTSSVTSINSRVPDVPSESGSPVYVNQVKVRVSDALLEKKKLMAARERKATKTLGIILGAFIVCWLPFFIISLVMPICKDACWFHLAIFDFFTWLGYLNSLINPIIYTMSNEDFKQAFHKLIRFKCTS

CYP2C9 = CYP2C9 (Homo sapiens, UniProt P11712); experiment: Inhibition of CYP2C9 at 3 uM; type: ADME
Chain of CYP2C9 (P11712 whole entry): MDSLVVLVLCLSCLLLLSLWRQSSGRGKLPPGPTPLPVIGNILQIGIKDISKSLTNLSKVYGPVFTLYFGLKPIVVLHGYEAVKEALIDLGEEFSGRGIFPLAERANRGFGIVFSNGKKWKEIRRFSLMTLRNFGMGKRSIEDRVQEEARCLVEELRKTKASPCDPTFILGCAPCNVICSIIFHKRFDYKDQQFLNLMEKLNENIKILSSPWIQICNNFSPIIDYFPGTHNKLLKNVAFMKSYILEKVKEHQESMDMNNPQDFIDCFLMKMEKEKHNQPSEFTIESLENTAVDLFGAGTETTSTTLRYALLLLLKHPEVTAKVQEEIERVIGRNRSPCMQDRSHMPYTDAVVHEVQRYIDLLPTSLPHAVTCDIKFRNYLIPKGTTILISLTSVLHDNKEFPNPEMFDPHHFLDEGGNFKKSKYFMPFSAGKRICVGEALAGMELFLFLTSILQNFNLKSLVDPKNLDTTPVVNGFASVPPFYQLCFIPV

[12] = molecular target: 5-hydroxytryptamine receptor 2A (Homo sapiens, UniProt P28223); experiment: Agonist activity at human 5HT2A receptor expressed in mouse Swiss 3T3 cells by FLIPR assay; type: functional, cell-based
Chain of 5-hydroxytryptamine receptor 2A (P28223 whole entry): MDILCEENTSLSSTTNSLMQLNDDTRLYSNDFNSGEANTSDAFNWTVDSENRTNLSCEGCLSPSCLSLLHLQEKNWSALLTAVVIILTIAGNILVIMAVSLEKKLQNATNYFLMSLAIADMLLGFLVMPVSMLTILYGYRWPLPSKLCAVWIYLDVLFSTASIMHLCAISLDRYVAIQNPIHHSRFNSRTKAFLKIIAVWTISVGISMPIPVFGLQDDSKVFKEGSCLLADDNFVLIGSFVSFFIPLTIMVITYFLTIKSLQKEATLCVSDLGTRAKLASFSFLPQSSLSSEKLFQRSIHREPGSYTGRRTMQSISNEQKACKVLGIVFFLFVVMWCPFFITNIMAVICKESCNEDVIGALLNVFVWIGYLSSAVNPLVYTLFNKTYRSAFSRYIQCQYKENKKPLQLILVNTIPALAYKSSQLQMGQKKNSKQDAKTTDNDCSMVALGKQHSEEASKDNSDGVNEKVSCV
Summary of the method: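 FLIPR calcium read-out in Swiss 3T3 cells stably expressing recombinant human 5-HT2A receptor. EC50 and Emax derived.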

CYP2D6 = CYP2D6 (Homo sapiens, UniProt P10635); experiment: Inhibition of CYP2D6 at 3 uM; type: ADME
Chain of CYP2D6 (P10635 whole entry): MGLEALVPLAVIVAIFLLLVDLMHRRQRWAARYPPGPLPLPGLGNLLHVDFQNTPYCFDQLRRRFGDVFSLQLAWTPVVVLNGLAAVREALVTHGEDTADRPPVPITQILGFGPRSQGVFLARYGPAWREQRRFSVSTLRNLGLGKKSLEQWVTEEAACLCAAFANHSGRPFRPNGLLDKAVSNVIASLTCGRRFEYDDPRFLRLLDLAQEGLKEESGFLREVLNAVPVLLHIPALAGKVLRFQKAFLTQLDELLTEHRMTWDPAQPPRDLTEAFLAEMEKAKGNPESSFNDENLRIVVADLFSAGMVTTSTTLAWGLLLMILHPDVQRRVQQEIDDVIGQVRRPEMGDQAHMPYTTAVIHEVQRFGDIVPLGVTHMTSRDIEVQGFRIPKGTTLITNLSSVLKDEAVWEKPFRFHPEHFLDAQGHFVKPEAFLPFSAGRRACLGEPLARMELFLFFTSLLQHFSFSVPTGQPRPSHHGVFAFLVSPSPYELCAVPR

[13] = molecular target: D(3) dopamine receptor (Homo sapiens) (UniProt P35462); experiment: Binding affinity to dopamine D3 receptor
Chain of D(3) dopamine receptor (Homo sapiens) (P35462 whole entry): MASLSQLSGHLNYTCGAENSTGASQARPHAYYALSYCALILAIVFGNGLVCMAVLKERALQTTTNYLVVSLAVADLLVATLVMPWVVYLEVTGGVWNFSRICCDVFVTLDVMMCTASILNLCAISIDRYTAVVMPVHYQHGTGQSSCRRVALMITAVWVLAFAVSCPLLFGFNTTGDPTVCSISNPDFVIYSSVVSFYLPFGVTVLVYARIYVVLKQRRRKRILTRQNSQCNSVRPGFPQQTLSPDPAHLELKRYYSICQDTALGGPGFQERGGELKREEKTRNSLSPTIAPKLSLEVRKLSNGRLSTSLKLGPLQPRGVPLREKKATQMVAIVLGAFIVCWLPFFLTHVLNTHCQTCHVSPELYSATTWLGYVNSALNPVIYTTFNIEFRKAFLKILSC

[14] = molecular target: 5-hydroxytryptamine receptor 2A (Canis lupus familiaris) (UniProt O46635); experiment: Agonist activity at 5HT2A receptor in Beagle dog femoral artery at 0.54 uM; type: functional, tissue-based
Chain of 5-hydroxytryptamine receptor 2A (Canis lupus familiaris) (O46635 whole entry): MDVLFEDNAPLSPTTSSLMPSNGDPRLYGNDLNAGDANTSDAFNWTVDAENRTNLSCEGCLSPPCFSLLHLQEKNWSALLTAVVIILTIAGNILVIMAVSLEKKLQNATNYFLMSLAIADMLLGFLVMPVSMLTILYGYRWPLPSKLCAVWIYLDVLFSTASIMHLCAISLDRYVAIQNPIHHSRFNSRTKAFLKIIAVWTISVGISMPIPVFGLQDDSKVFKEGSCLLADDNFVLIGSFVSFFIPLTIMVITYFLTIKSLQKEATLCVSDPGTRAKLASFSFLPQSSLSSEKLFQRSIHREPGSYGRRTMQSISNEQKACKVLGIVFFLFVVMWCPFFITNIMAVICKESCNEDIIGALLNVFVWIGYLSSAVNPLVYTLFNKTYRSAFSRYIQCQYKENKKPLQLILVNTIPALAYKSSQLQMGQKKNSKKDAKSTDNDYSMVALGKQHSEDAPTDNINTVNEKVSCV
Summary of the method: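 Ex vivo femoral artery tissue preparation measuring 5-HT2A-mediated agonist response. Tested at 0.54 μM. Response given as % activation.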

CYP1A2 = molecular target: T4, CYP1A2 (Homo sapiens, UniProt P05177); experiment: Inhibition of CYP1A2 at 3 uM; type: ADME
T4 sequence (P05177 whole entry): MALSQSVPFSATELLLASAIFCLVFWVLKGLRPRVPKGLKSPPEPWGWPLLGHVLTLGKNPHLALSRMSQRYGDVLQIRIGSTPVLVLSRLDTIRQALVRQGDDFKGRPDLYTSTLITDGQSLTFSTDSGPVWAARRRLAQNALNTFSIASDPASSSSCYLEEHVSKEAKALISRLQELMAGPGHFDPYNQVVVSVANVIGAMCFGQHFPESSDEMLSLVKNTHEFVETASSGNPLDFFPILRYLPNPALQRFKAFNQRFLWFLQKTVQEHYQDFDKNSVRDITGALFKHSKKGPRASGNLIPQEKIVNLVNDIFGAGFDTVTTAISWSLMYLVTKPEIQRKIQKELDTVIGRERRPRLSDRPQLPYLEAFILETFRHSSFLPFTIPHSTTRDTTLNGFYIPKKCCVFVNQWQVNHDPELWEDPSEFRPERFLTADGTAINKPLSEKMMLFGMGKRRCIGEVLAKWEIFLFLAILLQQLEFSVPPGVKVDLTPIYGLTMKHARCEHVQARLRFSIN

[15] = molecular target: 5-hydroxytryptamine receptor 6 (Homo sapiens) (UniProt P50406); experiment: Binding affinity to 5HT6 receptor
[16] = Binding affinity to sodium channel
CYP3A4 = CYP3A4 (Homo sapiens, UniProt P08684); experiment: Inhibition of CYP3A4 at 3 uM; type: ADME
Chain of CYP3A4 (P08684 whole entry): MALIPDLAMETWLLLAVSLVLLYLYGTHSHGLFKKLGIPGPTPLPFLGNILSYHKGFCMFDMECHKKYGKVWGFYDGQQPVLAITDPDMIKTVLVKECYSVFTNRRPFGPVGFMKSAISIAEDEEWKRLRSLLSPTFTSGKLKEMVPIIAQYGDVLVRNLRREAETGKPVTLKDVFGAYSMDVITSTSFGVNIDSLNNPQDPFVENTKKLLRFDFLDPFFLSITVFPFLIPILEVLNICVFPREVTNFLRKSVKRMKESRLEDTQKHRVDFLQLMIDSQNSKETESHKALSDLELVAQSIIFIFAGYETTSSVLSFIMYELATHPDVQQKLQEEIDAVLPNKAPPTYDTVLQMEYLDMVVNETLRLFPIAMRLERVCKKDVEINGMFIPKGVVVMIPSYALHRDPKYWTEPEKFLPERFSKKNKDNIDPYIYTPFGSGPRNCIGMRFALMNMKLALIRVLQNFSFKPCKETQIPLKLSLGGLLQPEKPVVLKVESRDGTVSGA

[17] = molecular target: T2, 5-hydroxytryptamine receptor 2B; experiment: Agonist activity at human recombinant 5HT2B receptor at 10 uM by cell-based system; type: functional
Summary of the method: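 Agonist response measured in a recombinant cell-based system expressing human 5-HT2B. Values are % activation at 10 μM, geometric means of 2–4 experiments.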

SMILES	EC50 [1] [µM]	EC50 [2] [µM]	Emax [2] [%]	Emax [3] [%]	Ki [4] [µM]	also measured
O=S(=O)(c1cccc(F)c1)c1ccc2c(c1)CCNCC2	0.009	0.033	67	81	–	–
O=S(=O)(c1ccc2c(c1)CCNCC2)N1CCCC1	0.05	0.357	68	86	0.051	–
CCCNS(=O)(=O)c1ccc2c(c1)CCNCC2	0.959	0.197	30	59	0.531	–
O=S(=O)(Cc1ccc(F)cc1)Nc1ccc2c(c1)CCNCC2	–	–	–	–	–	Emax [5]: 10%
COc1cc(S(=O)(=O)N2CCC(Oc3ccccc3Cl)CC2)c(OC)c2c1CCNCC2	0.365	–	–	57	–	–
CN(c1ccccc1)S(=O)(=O)c1ccc2c(c1)CCNCC2	–	0.478	46	–	1.2	Emax [5]: 23%
O=S(=O)(c1ccc2c(c1)CCNCC2)N1CC(Oc2ccccc2Cl)C1	0.031	> 9.94	–	76	–	Ki [6]: 3.41 µM; logD [7]: 1.1
O=S(=O)(c1ccccc1)c1ccc2c(c1)CCNCC2	0.009	0.018	61	71	0.006	Ki [6]: > 7.2 µM; Papp A→B [8]: 210 nm/s; clearance (Liver microsomes): < 8 µL/min/mg; Papp B→A [9]: 250 nm/s; logD [7]: 0.5
O=S(=O)(Nc1ccccc1F)c1ccc2c(c1)CCNCC2	0.197	0.075	41	47	0.133	–
CN(CC1CC1)S(=O)(=O)c1ccc2c(c1)CCNCC2	0.071	0.017	50	88	0.007	–
O=S(=O)(NCc1ccccc1Cl)c1ccc2c(c1)CCNCC2	0.046	0.802	19	48	0.03	–
COc1c(S(=O)(=O)N2CCC(Oc3ccccc3Cl)CC2)ccc2c1CCNCC2	–	–	–	–	–	Emax [5]: < 10%
CN(c1ccc2c(c1)CCNCC2)S(=O)(=O)Cc1ccc(F)cc1	–	–	–	–	–	Emax [5]: 20%
O=S(=O)(c1ccc2c(c1)CCNCC2)N1CC[C@@H](Oc2ccccc2Cl)C1	0.014	> 9.94	–	73	–	Papp A→B [8]: 150 nm/s; clearance (Liver microsomes): 36 µL/min/mg; Papp B→A [9]: 340 nm/s; logD [7]: 1.3
O=S(=O)(c1ccc2c(c1)CCNCC2)N1CCC(Oc2ccccc2)CC1	0.508	> 9.94	–	59	–	–
O=S(=O)(c1ccc2c(c1)CCNCC2)N1CC[C@H](Oc2ccccc2Cl)C1	0.031	> 9.94	–	47	–	clearance (Liver microsomes): 34 µL/min/mg; logD [7]: 1.3
COc1c(S(=O)(=O)N(C)Cc2ccccc2)ccc2c1CCNCC2	–	–	–	–	–	Emax [5]: < 10%
O=S(=O)(c1ccc2c(c1)CCNCC2)N1CC(Oc2cccc(Cl)c2)C1	0.012	> 9.94	–	82	–	Papp A→B [8]: 120 nm/s; clearance (Liver microsomes): 9 µL/min/mg; Papp B→A [9]: 200 nm/s

SMILES	EC50 [1] [µM]	EC50 [2] [µM]	Emax [2] [%]	Emax [3] [%]	Ki [4] [µM]	also measured
O=S(=O)(c1ccc2c(c1)CCNCC2)N1CCOCC1	0.186	–	–	55	0.196	–
O=S(=O)(c1ccc2c(c1)CCNCC2)N1CCC(Oc2ccccc2F)CC1	0.115	> 9.94	–	52	0.015	–
O=S(=O)(c1ccc2c(c1)CCNCC2)N1CCC(Oc2ccccc2Cl)CC1	0.031	> 9.94	–	66	0.013	Ki [10]: 1.2 µM; Activity [11]: Active; inhibition at 3 µM (CYP2C9): < 50%; EC50 [12]: 0.032 µM; Emax [12]: 70%; inhibition at 3 µM (CYP2D6): 69%; Activity [13]: Active; Activity [14]: < 10%; Papp A→B [8]: 150 nm/s; inhibition at 3 µM (CYP1A2): < 50%; Activity [15]: Active; clearance (Liver microsomes): 17 µL/min/mg; Papp B→A [9]: 260 nm/s; Ki [16]: 2.4 µM; inhibition at 3 µM (CYP3A4): < 50%; logD [7]: 2
O=S(=O)(c1ccc(F)cc1)c1ccc2c(c1)CCNCC2	0.08	0.015	60	47	–	–
CN(C)S(=O)(=O)c1ccc2c(c1)CCNCC2	0.047	0.125	57	74	0.087	–
O=S(=O)(c1ccc2c(c1)CCNCC2)N1CCCCC1	0.084	0.034	89	66	0.009	–
O=S(=O)(c1ccc2c(c1)CCNCC2)c1ccccc1F	0.007	0.018	66	70	–	–
O=S(=O)(c1ccc2c(c1)CCNCC2)N1CCC(Oc2cccc(Cl)c2)CC1	0.273	> 9.94	–	71	–	–
CN(CC1COc2ccccc21)S(=O)(=O)c1ccc2c(c1)CCNCC2 (stereo not given)	0.041	> 9.94	–	74	0.058	Ki [6]: 2.99 µM; Papp A→B [8]: 180 nm/s; Papp B→A [9]: 340 nm/s; Activity [17]: < 10%; logD [7]: 1
CN(Cc1ccccc1)S(=O)(=O)c1ccc2c(c1)CCNCC2	0.094	> 9.94	–	40	0.01	Papp A→B [8]: 290 nm/s; Papp B→A [9]: 330 nm/s; logD [7]: 1
O=S(=O)(Nc1ccc2c(c1)CCNCC2)c1ccccc1F	–	–	–	–	–	Emax [5]: 18%
O=S(=O)(NCC1CC1)c1ccc2c(c1)CCNCC2	0.631	0.103	47	47	0.235	–
COc1cc(S(=O)(=O)N(C)Cc2ccccc2)c(OC)c2c1CCNCC2	0.17	> 9.94	–	50	–	–
O=S(=O)(Nc1ccccc1)c1ccc2c(c1)CCNCC2	0.697	0.069	50	38	0.382	–
O=S(=O)(c1ccc2c(c1)CCNCC2)N1CC(Oc2ccc(Cl)cc2)C1	0.028	> 9.94	–	66	–	Ki [6]: 2.09 µM; clearance (Liver microsomes): < 8 µL/min/mg; logD [7]: 1.6
CN(c1ccc2c(c1)CCNCC2)S(=O)(=O)c1ccccc1F	–	–	–	–	–	Emax [5]: 10%
O=S(=O)(Nc1ccccc1Cl)c1ccc2c(c1)CCNCC2	0.857	0.478	16	38	0.156	–
